Test results: ChEMBL document CHEMBL4715683, “Discovery and characterization of a novel peptide inhibitor against influenza neuraminidase” (RSC Med Chem, 2020)
Active and inactive are the calls of the source. The calls are words filed in the database; no cut-off is given here.

Key:
Erythrocyte = assay: Hemolytic activity in rabbit red blood cells at 100 uM incubated for 60 mins; type: ADME, cell-based, Oryctolagus cuniculus; details: 1 h
Method in brief: (§1)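 Fibrinogen-free rabbit blood was mixed with 0.9% saline and centrifuged to give a 2% red cell suspension. Peptide solutions were combined with the suspension, kept 60 min at 37 °C and centrifuged. Supernatant OD600 gave hemolysis, and HC50 is the 50% hemolytic concentration.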

HEK-293T = assay: Cytotoxicity against human HEK293T cells at 50 uM incubated for 48 hrs by CCK-8 assay; type: cell-based
Method in brief: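 HEK 293T cells were seeded at 5000 per well in DMEM with 10% FBS. Peptides were added at 0.78 to 50 μM for 48 h, and viability was read by CCK-8.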

Influenza A virus [1] = assay: Antiviral activity against Influenza A virus H5N1 infected in dog MDCK cells assessed as inhibition of virus-induced cytopathic effect treated 1 hr post infection and measured after 48 hrs by CCK-8 assay; type: functional, organism-based
Influenza A virus [2] = assay: Antiviral activity against Influenza A virus (H1N1) infected in dog MDCK cells assessed as inhibition of virus-induced cytopathic effect treated 1 hr post infection and measured after 48 hrs by CCK-8 assay; type: functional, organism-based
[3] = Hemolytic activity in rabbit red blood cells incubated for 60 mins; type: ADME, cell-based, Oryctolagus cuniculus, Erythrocyte; details: red blood cells (erythrocytes); method in brief: as §1
[4] = Binding affinity to influenza neuraminidase incubated for 2 hrs by ELISA; parameters: species or system Influenza A virus
Method in brief: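 His-tagged neuraminidase expressed in E. coli BL21 and Ni-affinity purified was immobilised and blocked with BSA. Biotinylated peptides at varied concentrations were bound at 37 °C for 2 h, followed by streptavidin-HRP for 1 h and HRP substrate for 15 min, then OD450. Kd came from fitting background-subtracted absorbance against peptide concentration.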

[5] = Drug uptake in human HEK293T cells at 2 uM measured upto 12 hrs by using rhodamine-labeled peptide by DAPI staining based laser scanning confocal microscopic analysis; type: ADME, cell-based; details: hek-293t
Method in brief: (§2)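 HEK 293T cells were given rhodamine-labelled peptides at 2 μM and sampled at 2, 4, 8 and 12 h. Cells were PBS-washed, fixed in 4% paraformaldehyde and DAPI-stained, then examined by laser scanning confocal microscopy and by FACS.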

Influenza A virus [6] = assay: Antiviral activity against Influenza A virus (H1N1) infected in BALB/c mouse assessed as decrease in TNF-alpha expression at 1 mg/kg/day, iv measured on day 2 and day 4 by ELISA; type: functional, organism-based; details: time 2-4 day
Method in brief: (§3)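 Balb/c mice were infected with H1N1 and treated iv once daily for seven days (peptide 1 mg kg−1 per day, starting 4 h post-inoculation), with PBS control and healthy groups. Serum was taken on days 2 and 4 post-inoculation. TNF-α, IL-6 and IFN-γ were measured by ELISA at A450. n = 6; Student's t test against the normal group.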

[7] = Drug uptake in human HEK293T cells at 2 uM incubated for 12 hrs by HPLC analysis; type: ADME, cell-based; details: hek-293t
Method in brief: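 HEK 293T cells were exposed to peptide at 2 μM for 12 h, washed twice with PBS and lysed; proteins were precipitated. Peptide was read by HPLC on a C18 column with 0.1% TFA in water and 0.1% TFA in 80% acetonitrile, gradient 14–34% B over 0–20 min, 1 mL min−1.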

Influenza A virus [8] = assay: Antiviral activity against Influenza A virus (H1N1) infected in BALB/c mouse assessed as animal survival rate at 1 mg/kg/day, iv administered for 7 days and monitored for 15 days relative to control; type: functional; details: time 7 day
Method in brief: (§4)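 Six-week-old male Balb/c mice, randomised into normal, PBS control and treated groups. Dosing began 4 h after H1N1 inoculation: peptide at 1 mg kg−1 per day or oseltamivir carboxylate at 50 mg kg−1 per day, iv once daily for seven days. Body weight and mortality were followed for 15 consecutive days; n = 6.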

[9] = Drug uptake in human HEK293T cells at 2 uM measured upto 12 hrs by using rhodamine-labeled peptide by flow cytometric analysis; type: ADME, cell-based; details: hek-293t; method in brief: as §2
Influenza A virus [10] = assay: Antiviral activity against Influenza A virus (H1N1) infected in BALB/c mouse assessed as recovery of normal body weight at 1 mg/kg/day, iv measured after 6 days; type: functional, organism-based; details: time 6.0 day; method in brief: as §4
[11] = Inhibition of Influenza A virus (H1N1) neuraminidase using 4-MU-NANA as substrate preincubated for 1 hr followed by substrate addition and measured after 18 hrs by fluorescence method
Method in brief: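 Peptide dilutions were preincubated with diluted H1N1 virus for 1 h at 37 °C. 4-MU-NANA was then added and reactions ran 18 h at 37 °C. Released 4-methylumbelliferone was read by fluorescence (Ex 355/Em 460). IC50 is the peptide concentration reducing neuraminidase activity by 50%.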

[12] = […] assessed as compound remaining after 18 hrs by RP-HPLC analysis; type: ADME, cell-free; details: human, plasma
Influenza A virus [13] = assay: Antiviral activity against Influenza A virus (H1N1) infected in BALB/c mouse assessed as decrease in INFgamma expression at 1 mg/kg/day, iv measured on day 2 and day 4 by ELISA; type: functional, organism-based; details: time 2-4 day; method in brief: as §3
Influenza A virus [14] = assay: Antiviral activity against Influenza A virus (H1N1) infected in BALB/c mouse assessed as decrease in IL6 expression at 1 mg/kg/day, iv measured on day 2 and day 4 by ELISA; type: functional, organism-based; details: time 2-4 day; method in brief: as §3
Influenza A virus (H1N1) = assay: Inhibition of Influenza A virus (H1N1) neuraminidase at 25 uM using 4-MU-NANA as substrate after 60 mins by fluorescence method relative to control
Method in brief: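 Time-course format: neuraminidase incubated with peptide (25 μM) in the presence of 4-MU-NANA substrate for up to 180 min. Fluorescence intensity read at successive time points and expressed as inhibition ratio. Mean ± SD, n = 6.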

Influenza A virus [15] = assay: Antiviral activity against Influenza A virus (H1N1) infected in BALB/c mouse assessed as reduction in lung index at 1 mg/kg/day, iv administered for 7 days and measured after 15 days; type: functional, organism-based; details: time 7.0 day
Influenza A virus [16] = assay: Antiviral activity against Influenza A virus (H1N1) infected in BALB/c mouse assessed as animal survival rate at 50 mg/kg/day, iv administered for 7 days and monitored for 15 days relative to control; type: functional; details: time 7 day; method in brief: as §4

## CC(C)C[C@H](NC(=O)[C@@H]1CCCN1C(=O)[C@H](CCCNC(=N)N)NC(=O)[C@@H](CCCNC(=N)N)NC(=O)[C@@H](CCCNC(=N)N)NC(=O)[C@H](N)Cc1ccccc1)C(=O)N[C@@H](CCCNC(=N)N)C(=O)N[C@@H](C)C(=O)O
Erythrocyte
  Activity: Non-Toxic
HEK-293T
  Activity: Non-Toxic
Influenza A virus [1]
  IC50: 50.2 µM
Influenza A virus [2]
  IC50: 22.7 µM
[3]
  HC50 at 1 h: 25 µM

## CSCC[C@H](NC(=O)[C@@H](NC(=O)[C@@H](CCCNC(=N)N)NC(=O)[C@@H](Cc1ccccc1)NC(=O)[C@H](N)CCC(=O)O)[C@@H](C)O)C(=O)N[C@H](C(=O)N[C@@H](Cc1c[nH]cn1)C(=O)N1CCC[C@H]1C(=O)N[C@@H](CCCCN)C(=O)O)C(C)C
Erythrocyte
  Activity: Non-Toxic
HEK-293T
  Activity: Non-Toxic
[4]
  Kd: 0.0203 µM
Influenza A virus [1]
  IC50: 23.8 µM
Influenza A virus [2]
  IC50: 15.7 µM
[3]
  HC50 at 1 h: 25 µM

## C[C@H](NC(=O)[C@@H]1CCCN1C(=O)[C@H](CCCCN)NC(=O)[C@@H](CCCNC(=N)N)NC(=O)[C@@H](CCCNC(=N)N)NC(=O)[C@H](N)CCC(=O)O)C(=O)N[C@@H](CCC(N)=O)C(=O)N1CCC[C@H]1C(=O)O
[5]
  Drug uptake: Active
Influenza A virus [6]
  Activity: Active
[7]
  Drug uptake: Active
Erythrocyte
  Activity: Non-Toxic
Influenza A virus [8]
  Activity: 90%
HEK-293T
  Activity: Non-Toxic
[9]
  Drug uptake: Active
Influenza A virus [10]
  Activity: Active
[4]
  Kd: 0.011 µM
[11]
  IC50: 4.25 µM
[12]
  Stabilty: Stable
Influenza A virus [1]
  IC50: 1.46 µM
Influenza A virus [2]
  IC50: 2.26 µM
Influenza A virus [13]
  Activity: Active
[3]
  HC50 at 1 h: 25 µM
Influenza A virus [14]
  Activity: Active
Influenza A virus (H1N1)
  inhibition: 100%
Influenza A virus [15]
  Activity: Active

## C[C@H](NC(=O)[C@@H](NC(=O)[C@H](CCCCN)NC(=O)[C@H](Cc1c[nH]cn1)NC(=O)[C@H](Cc1ccccc1)NC(=O)[C@H](CCC(=O)O)NC(=O)[C@H](N)CCCCN)[C@@H](C)O)C(=O)N[C@@H](CCC(N)=O)C(=O)N1CCC[C@H]1C(=O)O
[4]
  Kd: 0.0286 µM
[11]
  IC50: < 25 µM
Influenza A virus [1]
  IC50: 25.4 µM
Influenza A virus [2]
  IC50: 16.6 µM
[3]
  HC50 at 1 h: 25 µM

## CCC(CC)O[C@@H]1C=C(C(=O)O)C[C@H](N)[C@H]1NC(C)=O [OSELTAMIVIR CARBOXYLATE]
Influenza A virus [16]
  Activity: 100%
Influenza A virus [1]
  IC50: 0.0056 µM
Influenza A virus [2]
  IC50: 0.0113 µM

## C[C@H](NC(=O)[C@@H]1CCCN1C(=O)[C@H](CCCCN)NC(=O)[C@H](CCCNC(=N)N)NC(=O)[C@@H](Cc1c[nH]c2ccccc12)NC(=O)CN)C(=O)N[C@@H](CCC(N)=O)C(=O)N1CCC[C@H]1C(=O)O
[5]
  Drug uptake: Active
Influenza A virus [6]
  Activity: Active
[7]
  Drug uptake: Active
Erythrocyte
  Activity: Non-Toxic
HEK-293T
  Activity: Non-Toxic
[9]
  Drug uptake: Active
Influenza A virus [10]
  Activity: Active
[4]
  Kd: 0.0277 µM
[12]
  Stabilty: Stable
Influenza A virus [1]
  IC50: 27.5 µM
Influenza A virus [2]
  IC50: 36 µM
Influenza A virus [13]
  Activity: Active
[3]
  HC50 at 1 h: 25 µM
Influenza A virus [14]
  Activity: Active
Influenza A virus [15]
  Activity: Active

## C[C@H](NC(=O)[C@@H]1CCCN1C(=O)[C@H](CCCCN)NC(=O)[C@H](CCC(=O)O)NC(=O)[C@@H](CCC(=O)O)NC(=O)[C@H](N)CCC(=O)O)C(=O)N[C@@H](CCC(N)=O)C(=O)N1CCC[C@H]1C(=O)O
Influenza A virus [1]
  IC50: 64.3 µM
Influenza A virus [2]
  IC50: 36.1 µM
[3]
  HC50 at 1 h: 25 µM

## C[C@H](NC(=O)[C@@H]1CCCN1C(=O)[C@H](CCCCN)NC(=O)[C@@H](CCCNC(=N)N)NC(=O)[C@H](Cc1c[nH]cn1)NC(=O)CN)C(=O)N[C@@H](CCC(N)=O)C(=O)N1CCC[C@H]1C(=O)O
[11]
  IC50: < 25 µM
Influenza A virus [1]
  IC50: 31.3 µM
Influenza A virus [2]
  IC50: 28.4 µM
[3]
  HC50 at 1 h: 25 µM

## C[C@H](NC(=O)[C@@H](NC(=O)[C@H](CCCCN)NC(=O)[C@@H](Cc1c[nH]cn1)NC(=O)[C@@H](CC(=O)O)NC(=O)[C@@H](N)CC(=O)O)[C@@H](C)O)C(=O)N[C@@H](Cc1c[nH]cn1)C(=O)N[C@@H](CCC(N)=O)C(=O)O
[4]
  Kd: 0.0386 µM
Influenza A virus [1]
  IC50: 48.2 µM
Influenza A virus [2]
  IC50: 28.4 µM
[3]
  HC50 at 1 h: 25 µM

## C[C@H](NC(=O)[C@H](CCC(N)=O)NC(=O)[C@H](C)NC(=O)[C@H](Cc1c[nH]cn1)NC(=O)[C@H](CCCCN)NC(=O)[C@H](CCCNC(=N)N)NC(=O)[C@@H](CC(=O)O)NC(=O)[C@H](N)CCC(=O)O)C(=O)O
[4]
  Kd: 0.0366 µM
[11]
  IC50: < 25 µM
Influenza A virus [1]
  IC50: 3.32 µM
Influenza A virus [2]
  IC50: 3.08 µM
[3]
  HC50 at 1 h: 25 µM

## CC(C)C[C@H](NC(=O)[C@@H](CCCNC(=N)N)NC(=O)[C@H](CCCCN)NC(=O)[C@H](N)Cc1c[nH]c2ccccc12)C(=O)N[C@@H](Cc1c[nH]cn1)C(=O)N[C@@H](Cc1c[nH]cn1)C(=O)N[C@@H](CCCCN)C(=O)N1CCC[C@H]1C(=O)N[C@@H](C)C(=O)O
Erythrocyte
  Activity: Non-Toxic
HEK-293T
  Activity: Non-Toxic
[4]
  Kd: 0.019 µM
[11]
  IC50: < 25 µM
Influenza A virus [1]
  IC50: 17.9 µM
Influenza A virus [2]
  IC50: 16 µM
[3]
  HC50 at 1 h: 25 µM
